From paper PMC8359148 (ACS Omega, 2021)
Entries after “also recorded” stand apart in the source; their conditions may differ.

Experiments:
[1] = system: chloroquine-resistant P. falciparum Dd2 parasites; assay: SYBR Green I dose–response assay against Dd2 parasites; assay type: cell-based; conditions: Plasmodium falciparum, DD2, read-out: EC50 Dd2, chloroquine-resistant P. falciparum Dd2, three or more independent experiments
How it was run: (§1)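 Dose–response EC50 values, each from three or more independent experiments. Dd2 and 3D7 runs use chloroquine as comparator. The selectivity index is calculated as HepG2 EC50 divided by Dd2 EC50.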

[2] = system: wild-type P. falciparum 3D7 cells; assay: dose–response assay against 3D7 cells; assay type: cell-based; conditions: Plasmodium falciparum, 3D7, read-out: EC50 3D7
How it was run: as §1

[3] = system: HepG2 (liver hepatocellular carcinoma) cells; assay: HepG2; assay type: cell-based, human; conditions: for selectivity index (SI): HepG2 EC50/EC50 Dd2 cells; for EC50: Homo sapiens, HepG2, read-out: EC50 HepG2
How it was run: as §1

[4] = system: tightly synchronized P. falciparum Dd2 cells; assay: developmental stage-specific action; assay type: cell-based, Plasmodium falciparum
How it was run: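 Tightly synchronized Dd2 cultures are treated with 1.25 μM test compound at 6, 18, 30 or 42 HPI, with 0.1% DMSO-treated infected RBCs as negative control and DHA and atovaquone as positive controls. Every 12 h, Giemsa-stained smears are read. Flow cytometry samples are fixed in 4% paraformaldehyde/0.0075% glutaraldehyde, permeabilized with 0.25% Triton X-100, RNase-treated (50 μg/mL) and YOYO-1 stained; parasitemia is taken by flow cytometry.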

[5] = system: P. falciparum Dd2 cultures; assay: kinetic kill experiments; assay type: cell-based, Plasmodium falciparum; conditions: for EC50: Plasmodium falciparum, DD2, read-out: 5 × EC50
How it was run: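 Asynchronous Dd2 cultures are exposed to test compound for 6, 12, 24 or 48 h at 0.15% DMSO, then washed three times in RPMI and resuspended in culture medium. Parasite growth is monitored daily for 96 h. DHA (50 nM) and atovaquone (6.6 nM) serve as controls.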

solubility = assay type: physicochemical
How it was run: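 DMSO solubility is tested up to 100 mM, the highest concentration tested. For aqueous solubility, PBS is slowly titrated into 10 mM DMSO stock to give 100 μM, the highest concentration tested. Clarity is checked visually against a PBS standard at room temperature over 24 h.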

chemical stability = assay type: physicochemical

With `CC[C@@]12C=C(C(=O)OC)n3c(c(c4ccccc43)CCN(C(=O)c3ccccn3)CCC1)[C@@H]2c1ccc(O)cc1` [Compound 30, methyl (11S,19S)-11-ethyl-19-(4-hydroxyphenyl)-15-(pyridine-2-carbonyl)-8,15-diazatetracyclo[9.6.2.0^2,7.0^8,18]nonadeca-1(18),2(7),3,5,9-pentaene-9-carboxylate] the EC50 [1] was 250 ± 4 nM, the EC50 [2] was 1190 ± 250 nM and the “selectivity index (SI)” value [3] was greater than 100. For the same molecule, the EC50 [3] was greater than 25000 nM, the “parasitemia (flow cytometry)” value ([4]; Dd2 cells treated at 6, 18 and 30 HPI, 5 x EC50) was “remarkable decrease in parasitemia” and the “effect on maturation when treated at 42 HPI” value ([4]; Dd2 cells treated at 42 HPI, 5 x EC50) was “did not inhibit maturation”. For the same molecule, the stage-specific activity ([4]; synchronized Dd2, 5 x EC50 (1.25 μM), treated at 6, 18, 30 and 42 HPI) was “prevents exit on the parasite from the schizont stage; also recorded: arrested at the late schizont stage; also recorded: do not advance beyond the late schizont stage; also recorded: act specifically on the trophozoite/schizont stage”, the “effect after 24 h treatment” value ([5]; 5× EC50, 24 h treatment, based on the 96 h time point) was “reduces parasitemia” and the “effect after 48 h treatment” value ([5]; 5× EC50, 48 h treatment) was “more dramatic parasitocidal effect”. It also gave a kill rate ([5]; Dd2 cultures, 5 × EC50, treatment time required to kill) greater than 24 h, a solubility at 24 h (solubility; PBS buffer, aqueous buffer, kinetic from dmso stock) of no less than 0.1 mM and a solubility (solubility; biological grade DMSO, organic solvent or mixture) of no less than 100 mM. For the same molecule, the “chemical stability in acidified PBS” value (chemical stability; 100 μM, PBS pH 2.0 (1.95), 24 h room temperature then 24 h 37 °C, TLC and NMR) was “no compound breakdown; also recorded: no degradation”, the “chemical stability in PBS pH 7.4” value (chemical stability; 100 μM, PBS pH 7.4, 24 h room temperature then 24 h 37 °C, TLC and NMR) was “no compound breakdown; also recorded: no degradation” and the “chemical stability during NMR experiments” value (chemical stability; 100 °C for multiple hours) was “without showing compound breakdown”.

With `CC[C@@]12C=C(C(=O)OC)n3c(c(c4ccccc43)CCN(C(=O)c3cncc(Br)c3)CCC1)[C@@H]2c1ccc(O)cc1` [Compound 33, methyl (11S,19S)-15-(5-bromopyridine-3-carbonyl)-11-ethyl-19-(4-hydroxyphenyl)-8,15-diazatetracyclo[9.6.2.0^2,7.0^8,18]nonadeca-1(18),2(7),3,5,9-pentaene-9-carboxylate] the EC50 [1] was 650 ± 9 nM, the EC50 [2] was 1700 ± 320 nM and the “selectivity index (SI)” value [3] was greater than 38. The EC50 [3] was greater than 25000 nM.

`C[C@H]1[C@@H](O)O[C@@H]2O[C@@]3(C)CC[C@H]4[C@H](C)CC[C@@H]1[C@@]24OO3` [Dihydroartemisinin (DHA), Dihydroartemisinin, reference compound] gave an EC50 [5] of 50 nM.

For `O=C1C(O)=C([C@H]2CC[C@H](c3ccc(Cl)cc3)CC2)C(=O)c2ccccc21` [atovaquone, reference compound], the EC50 [5] was 6.6 nM.
